Screening data: PubChem BioAssay, Johns Hopkins Ion Channel Center
This is a sample that favours compounds with a hit; in the whole collection about 3.1% have one here.
hERG rescue: hERG rescue from dofetilide block, primary screen, cell-based, CHO-hERG, FluxOR thallium flux, dofetilide IC70 | dofetilide IC70 present | activation (rescue from dofetilide block), less the hit threshold, % at 10 µM | hit rate 0.51% among 310,000;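 active means activation above the mean of controls blocked by dofetilide plus 5 SD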;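 further: thallium influx through hERG after potassium depolarization seen as dye fluorescence rise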
KCNQ1 block: inhibitors of human KCNQ1 channel, primary screen, cell-based, thallium flux, high-throughput; B-score at 10 µM; hit rate 1.3% among 310,000; Potassium voltage-gated channel subfamily KQT member 1 (Homo sapiens), P51787; CHO-K1 KCNQ1, FluxOR thallium flux fluorescence; active compounds read high; AID 2642, 2010;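 active means compounds whose thallium flux B-score, printed positive for inhibition, exceeds three library SD while starting fluorescence stays within three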;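 further: channel opened by potassium depolarization with thallium stimulus after 20 min compound exposure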
KCNK9 inh: KCNK9 potassium channel inhibitors, primary screen, HEK293 cells, thallium flux | FluxOR thallium flux fluorescence; active compounds read low | Potassium channel subfamily K member 9 (Homo sapiens), Q9NPC2 | hit rate 1.2% among 310,000 | B-score at 10 µM | AID 488922, 2010;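 active means ratio B-score over 3 SD below the library mean, with starting fluorescence within 5 SD of its mean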;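 further: negative B-score means less thallium flux so channel inhibition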
KCNQ1 act: potentiators or activators of KCNQ1 channel, primary screen, cell-based, thallium flux, high-throughput; hit rate 0.35% among 310,000; Potassium voltage-gated channel subfamily KQT member 1 (Homo sapiens), P51787; B-score at 10 µM; AID 2648, 2010; CHO-K1 KCNQ1, thallium flux FluxOR fluorescence; active compounds read high;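 active means fluorescence ratio B-score, a plate-corrected score, at least three library SD, with initial intensity B-score within 5 SD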
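Assay system: stable KCNQ1 CHO-K1 line; medium: assay buffer, equal DMSO in all wells; timing: 90 min dye loading and 20 min compound exposure, both at room temperature; technique: kinetic FluxOR thallium fluorescence, 10-s 1-Hz baseline, 110-s post-stimulus read; read-out basis: B score of baseline-normalized fluorescence ratio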
KCNK3 block: human KCNK3 channel inhibitors, primary screen, CHO cells, FluxOR thallium flux, B-score | Potassium channel subfamily K member 3 (Homo sapiens), O14649 | FluxOR fluorescence; active compounds read low | B-score at 10 µM | hit rate 0.84% among 340,000;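 active means B-score under library mean minus 4 SD, starting fluorescence ratio at most library mean plus 5 SD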;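 further: more negative B-score means stronger inhibition of thallium flux through KCNK3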
KCNQ1 inh valid: KCNQ1 potassium channel inhibitors, confirmation, cell-based, Tl flux, duplicate; shares compounds with KCNQ1 block; KCNQ1 cell line, FluxOR thallium flux fluorescence; inhibition, % at 10 µM; hit rate 93% among 1,600; AID 588353, 2011;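 active means primary screen active, with duplicate mean exceeding buffer control mean plus 3 SD of buffer wells, cut at about 28% in these data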;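 further: 0% = buffer control ratio and 100% = XE991 inhibitor control ratio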
CHO KCNQ1 ctr: thallium flux effects in parental CHO cells, counter-screen for KCNQ1 inhibitor project, cell-based, Tl flux; fluorescence ratio (Tl flux) at 10 µM; hit rate 21% among 1,600; shares compounds with KCNQ1 block; AID 588366, 2011; parental CHO-K1, FluxOR thallium flux fluorescence ratio; active compounds read low; zero means no signal rise above baseline;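 active means mean of duplicate thallium-flux fluorescence ratios in parental host cells more than 5 SD below the buffer control mean, cut at about 0.38 in these data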;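 further: ratio is peak minus minimum fluorescence divided by baseline fluorescence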
KCNQ1 ephys val: KCNQ1 channel inhibitors, confirmation, orthogonal assay, cell-based, automated electrophysiology; shares compounds with KCNQ1 block; KCNQ1-CHO cells, automated patch clamp current; calls only at 10 µM; hit rate 20% among 490; AID 624120, 2012;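 active means KCNQ1 current drop exceeding 3 SD of negative control wells, seen in both duplicate runs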;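 further: steady state current during a 2 s step from -80 to +40 mV; negative values mean current inhibition and positive values mean potentiation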
KCNQ2 spec: KCNQ2 channel inhibition, selectivity assay for KCNQ1 inhibitor project, cell-based. AID 651746, 2012. KCNQ2 cells, FluxOR thallium flux fluorescence. inhibition, % at 10 µM. hit rate 71% among 1,600. shares compounds with KCNQ1 block;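 active means mean percent inhibition of the KCNQ2 thallium signal more than 5 SD above the buffer-only control wells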;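 further: KCNQ2 expressed in CHO cells; 0% = buffer control wells and 100% = XE-991 inhibitor control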
KCNQ1 KCNE1 spec: KCNQ1/KCNE1 channel inhibition, selectivity assay for KCNQ1 inhibitor project, CHO-K1 cells, thallium flux, FluxOR | shares compounds with KCNQ1 block | FluxOR thallium flux fluorescence | inhibition, % at 10 µM | hit rate 77% among 1,600 | AID 652147, 2013;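 active means mean percent inhibition of duplicate wells above the buffer-only control mean plus 3 SD of those controls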;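 further: 0% = buffer only wells and 100% = XE-991 inhibitor control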
Numbers without * were called inactive; i = inactive; . = no result shown; + = active, no number.

SMILES | hERG rescue | KCNQ1 block | KCNK9 inh | KCNQ1 act | KCNK3 block | KCNQ1 inh valid | CHO KCNQ1 ctr | KCNQ2 spec | KCNQ1 KCNE1 spec | others
c1coc(CNc2nc(N3CCCCC3)nc3ccccc23)c1 | -16 | 9* | i | i | i | 60* | 0.38* | 72%* | 62%*
CCN(CC)C(=O)C1c2ccccc2Oc2ccccc21 | -23 | 16* | i | i | i | 0 | 0.48 | 77%* | 71%*
COc1ccc(C2=NS(=O)(=O)N(C)C(C(=O)Nc3ccc4c(c3)OCO4)=C2)cc1 | . | . | . | . | i | . | . | . | .
Cc1cccc(-c2cc(C(=O)Nc3ccc4c(c3)OCCO4)c3ccccc3n2)c1 | -10 | 9* | i | i | i | 78* | 0.39 | 116%* | 93%*
Fc1ccc(NC(=S)Nc2cccc(Cl)c2)cc1 | -18 | 6* | i | i | i | 48* | 0.51 | i | 36%*
CCOc1cc(C2C(C(=O)OC)=C(C)N=C3SCCC(=O)N32)ccc1OC(C)=O (stereo unspecified) | -6 | i | i | i | i | . | . | . | .
COC(=O)Nc1ccc(S(=O)(=O)NC2CCCCC2)cc1 | -10 | i | i | i | i | . | . | . | .
C=C1[C@@H](O)[C@H](CC(C)C)N(Cc2ccccc2Br)S1(=O)=O | . | . | . | . | i | . | . | . | .
COc1ccc(C(C[N+](=O)[O-])c2c(-c3ccccc3)cc3ccccn23)cc1OC (stereo unspecified) | -16 | i | i | i | i | . | . | . | .
Cc1ccc(OCC(O)CN2CCC(Cc3ccccc3)CC2)c(C)c1 (stereo unspecified) | -17 | 7* | i | i | i | 31* | 0.44 | 76%* | 63%*
Cc1cc(S(=O)(=O)N2CCCCC2)ccc1OCC(=O)Nc1ccccc1 | -9 | i | i | i | i | . | . | . | .
CC(C)(C)CN1CCN(Cc2nc(-c3ccc(F)cc3)cs2)CC1CCO (stereo unspecified) | -9 | 6* | i | i | i | 70* | 0.48 | 74%* | 64%*
O=C(OCc1nnc(-c2ccccc2)o1)c1cccc(S(=O)(=O)N2CCOCC2)c1 | -10 | i | i | i | i | . | . | . | .
CCCCCn1c(=O)[nH]c2cc(C(=O)NCCc3ccc(OC)c(OC)c3)ccc2c1=O | -14 | i | i | i | i | . | . | . | .
CSc1ccc(S(=O)(=O)N2c3ccccc3CC2C)cc1 (stereo unspecified) | -10 | 6* | i | i | i | 104* | 0.43 | 99%* | 142%* | KCNQ1 ephys val=+
Cc1ccccc1Cc1c(C)nc2c(C(=O)NCc3ccc4c(c3)OCO4)cnn2c1C | -5 | i | i | i | i | . | . | . | .
COc1ccccc1NC(C#N)c1ccccc1OCc1ccccc1 (stereo unspecified) | -17 | 7* | i | i | i | 100* | 0.38 | 96%* | 135%* | KCNQ1 ephys val=i
Cc1nn(CC(=O)N2CCc3ccccc32)c(C)c1S(=O)(=O)NC(C)(C)C | . | . | . | . | i | . | . | . | .
CC12CCC(=O)C=C1CCC1C2C(O)CC2(C)C(c3csc(N)n3)CCC12 (stereo unspecified) | . | . | . | . | i | . | . | . | .
CC1CN(c2nc3ccccc3nc2SCC(=O)Nc2cccc(C(F)(F)F)c2)CC(C)O1 (stereo unspecified) | -5 | 10* | i | i | -15* | 120* | 0.4 | 126%* | 171%* | KCNQ1 ephys val=i
